Results as given in ChEMBL document CHEMBL3525979, “Combined contributions of impaired hepatic CYP2C11 and intestinal breast cancer resistance protein activities and expression to increased oral glibenclamide exposure in rats with streptozotocin-induced diabetes mellitus” (Drug Metab Dispos, 2012).

Key:
[1] = AUC (0 to t) in normal Sprague-Dawley rat at 10 mg/kg, po by HPLC method; format: ADME, organism-based; design: dose 10 mg/kg, route oral; conditions: plasma
Outline: (§1)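 Sprague-Dawley rats: diabetes induced by STZ 65 mg/kg i.p. in citrate buffer pH 4.5 (fasting glucose >11.1 mM at day 7). Insulin group received protamine zinc insulin 5 U/kg s.c. twice daily for 4 weeks. On day 35, overnight-fasted rats got GLB 10 mg/kg orally in 0.5% CMC-Na. Plasma GLB measured by HPLC with fluorescence detection (ex 308/em 360 nm). Non-compartmental analysis; n=6-7.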

[2] = Mean residence time in Sprague-Dawley rat model of streptozotocin-induced diabetes mellitus at 10 mg/kg, po by HPLC method; format: ADME, organism-based; design: dose 10 mg/kg, route oral; conditions: in vivo; outline: as §1
[3] = Terminal elimination half life in normal Sprague-Dawley rat at 10 mg/kg, po by HPLC method; format: ADME, organism-based; design: dose 10 mg/kg, route oral; conditions: in vivo, read-out: beta t1/2 (converted)
Outline: (§2)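 Rats given STZ 65 mg/kg i.p. in citrate buffer pH 4.5 (controls got buffer); diabetic if fasting glucose >11.1 mM at day 7; insulin group got protamine zinc insulin 5 U/kg s.c. twice daily for 4 weeks. On day 35, overnight-fasted rats dosed orally with 10 mg/kg in 0.5% CMC-Na; plasma by ethyl acetate extraction, HPLC fluorescence (ex 308/em 360 nm); non-compartmental analysis; n=6-7, mean ± S.D.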

Liver microsome = test: Apparent hepatic clearance in streptozotocin-induced diabetes mellitus Sprague-Dawley rat liver microsomes assessed per mg protein at 4 uM after 60 mins; format: ADME; conditions: 1 h
Outline: (§3)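 Liver microsomes (0.5 mg/mL protein) from control, STZ-diabetic or insulin-treated diabetic rats, 0.01 M phosphate buffer pH 7.4, 4 μM GLB (methanol <1%); 5 min preincubation at 37 °C, started with NADPH regenerating system. Stopped with 1 M HCl at 0, 5, 15, 30, 45, 60 min. GLB depletion measured by HPLC-fluorescence. AUC by linear trapezoid; Clapp = initial dose/AUC0-t; t1/2 = 0.693/terminal slope. Triplicate incubations; 4-5 rats.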

[4] = Cmax in normal Sprague-Dawley rat at 10 mg/kg, po by HPLC method; format: ADME, organism-based; design: dose 10 mg/kg, route oral; conditions: in vivo; outline: as §1
[5] = AUC (0 to t) in insulin treated Sprague-Dawley rat model of streptozotocin-induced diabetes mellitus at 10 mg/kg, po by HPLC method; format: ADME, organism-based; design: dose 10 mg/kg, route oral; conditions: in vivo; outline: as §1
[6] = Tmax in Sprague-Dawley rat model of streptozotocin-induced diabetes mellitus at 10 mg/kg, po by HPLC method; format: ADME, organism-based; design: dose 10 mg/kg, route oral; conditions: in vivo; outline: as §2
[7] = Drug excretion in normal Sprague-Dawley rat bile at 10 mg/kg, po by HPLC method; format: ADME, organism-based; design: dose 10 mg/kg, route oral; conditions: read-out: Drug excretion
Outline: (§4)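 STZ-diabetic (65 mg/kg i.p.), insulin-treated or control rats were dosed with GLB 10 mg/kg orally on day 35 after overnight fast. Urine and feces were collected in metabolic cages at 6-h intervals to 36 h. For bile, the common bile duct was cannulated under pentobarbital and bile collected to 12 h. GLB measured by HPLC-fluorescence and expressed as % of dose.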

[8] = Drug excretion in feces of insulin treated Sprague-Dawley rat model of streptozotocin-induced diabetes mellitus at 10 mg/kg, po by HPLC method; format: ADME, organism-based; design: dose 10 mg/kg, route oral; conditions: faeces, read-out: Drug excretion; outline: as §4
[9] = Oral clearance in normal Sprague-Dawley rat at 10 mg/kg, po by HPLC method; format: ADME, organism-based; design: dose 10 mg/kg, route oral; conditions: in vivo; outline: as §2
[10] = Apparent oral volume of distribution in Sprague-Dawley rat model of streptozotocin-induced diabetes mellitus at 10 mg/kg, po by HPLC method; format: ADME, organism-based; design: dose 10 mg/kg, route oral; conditions: in vivo; outline: as §1
[11] = AUC (0 to 60 mins) in insulin treated streptozotocin-induced diabetes mellitus Sprague-Dawley rat liver microsomes at 4 uM after 60 mins; format: ADME; design: dose 4 uM, time < 1 hr; outline: as §3
[12] = Drug excretion in urine of Sprague-Dawley rat model of streptozotocin-induced diabetes mellitus at 10 mg/kg, po by HPLC method; format: ADME, organism-based; design: dose 10 mg/kg, route oral; conditions: read-out: Drug excretion; outline: as §4
[13] = Drug excretion in urine of insulin treated Sprague-Dawley rat model of streptozotocin-induced diabetes mellitus at 10 mg/kg, po by HPLC method; format: ADME, organism-based; design: dose 10 mg/kg, route oral; conditions: read-out: Drug excretion; outline: as §4
[14] = Half life in streptozotocin-induced diabetes mellitus Sprague-Dawley rat liver microsomes at 4 uM after 60 mins; format: ADME; outline: as §3
[15] = Mean residence time in insulin treated Sprague-Dawley rat model of streptozotocin-induced diabetes mellitus at 10 mg/kg, po by HPLC method; format: ADME, organism-based; design: dose 10 mg/kg, route oral; conditions: in vivo; outline: as §1
[16] = Half life in normal Sprague-Dawley rat liver microsomes at 4 uM after 60 mins; format: ADME; outline: as §3
[17] = AUC (0 to infinity) in insulin treated Sprague-Dawley rat model of streptozotocin-induced diabetes mellitus at 10 mg/kg, po by HPLC method; format: ADME, organism-based; design: dose 10 mg/kg, route oral, time infinity; conditions: in vivo; outline: as §1
Jejunum [18] = test: Drug absorption in normal Sprague-Dawley rat jejunum assessed as 200 uM BCRP inhibitor novobiocin-mediated increase in apparent effective permeability at 10 ug/ml measured at 45 mins of perfusion; format: ADME, tissue-based; design: scale not given: the % may be the effect or the level left; conditions: 0.75 h
Outline: (§5)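 Normal rats underwent in situ single-pass jejunal perfusion: saline preperfusion at 0.2 mL/min, 37 °C, for 20 min, then K-H buffer with GLB 10 μg/mL with or without novobiocin 50 or 200 μM. Effluent was collected every 15 min. Peff (cm/min) was calculated from GLB loss and the absorptive area of the segment; n=5.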

[19] = AUC (0 to 60 mins) in normal Sprague-Dawley rat liver microsomes at 4 uM after 60 mins; format: ADME; design: time < 1 hr, dose 4 uM; outline: as §3
[20] = Mean residence time in normal Sprague-Dawley rat at 10 mg/kg, po by HPLC method; format: ADME, organism-based; design: dose 10 mg/kg, route oral; conditions: in vivo; outline: as §1
[21] = Half life in insulin treated streptozotocin-induced diabetes mellitus Sprague-Dawley rat liver microsomes at 4 uM after 60 mins; format: ADME; outline: as §3
Jejunum [22] = test: Drug absorption in normal Sprague-Dawley rat jejunum at 10 ug/ml in presence of 50 to 200 uM BCRP inhibitor novobiocin; format: ADME, tissue-based; conditions: in vivo; outline: as §5
[23] = Oral clearance in Sprague-Dawley rat model of streptozotocin-induced diabetes mellitus at 10 mg/kg, po by HPLC method; format: ADME, organism-based; design: dose 10 mg/kg, route oral; conditions: in vivo; outline: as §1

- AUC(0-t) [1]: 2350 ng·h/mL
- MRT [2]: 9.28 h
- half-life [3]: 4.55 h
- CLH(app) (Liver microsome): 52 µL/min/mg
- Cmax [4]: 350 ng/mL
- AUC(0-t) [5]: 2380 ng·h/mL
- Tmax [6]: 7.2 h
- dose excreted [7]: 0.01%
- dose excreted [8]: 50%
- CL/F [9]: 65.5 mL/min/kg
- Vd/F [10]: 6.36 L/kg
- AUC(0-t) at 1 h, 4 µM [11]: 357 ng·h/mL
- dose excreted [12]: 0.023%
- dose excreted [13]: 0.019%
- half-life at 4 µM [14]: 0.526 h
- MRT [15]: 8.15 h
- half-life at 4 µM [16]: 0.207 h
- AUC(0-inf) [17]: 3000 ng·h/mL
- Activity (Jejunum [18]): 25%
- AUC(0-t) at 1 h, 4 µM [19]: 307 ng·h/mL
- MRT [20]: 7.23 h
- half-life at 4 µM [21]: 0.211 h
- Drug absorption (Jejunum [22]): Active
- CL/F [23]: 12 mL/min/kg
SMILES: COc1ccc(Cl)cc1C(=O)NCCc1ccc(S(=O)(=O)NC(=O)NC2CCCCC2)cc1 [GLYBURIDE]
